In the library only some 1% were active in any assay of this set; here they are far more common.
PvdQ acylase: P. aeruginosa PvdQ acylase inhibition; purified PvdQ acylase, fluorescence plate reader; inhibition, % at 10 µM; hit rate 0.063% among 340,000; AID 488965; in the data active means inhibition above about 30%, passing the limit was not always enough;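 further: 0% = vehicle neutral wells and 100% = reference inhibitor wells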
IMP-1 inhibitor: inhibitors of Pseudomonas aeruginosa IMP-1 metallo-beta-lactamase; purified IMP-1, nitrocefin hydrolysis, epi-absorbance fluorescence; inhibition, % at 5.6 µM; hit rate 0.45% among 290,000;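 active means inhibition above the mean plus 3 SD of all compounds in the same screening run, cut at about 4.5% in these data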;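 further: 0% = IMP-1 with DMSO and 100% = DMSO wells lacking enzyme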
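Assay system: purified IMP-1; Quantity: IMP-1 0.2 nM before substrate addition; Medium: HEPES buffer pH 7.1 with ZnSO4 and Brij 35; Incubation: 15 min enzyme–compound preincubation, then 25 min nitrocefin reaction, 25 °C; Signal: fluorescence quenching readout, ex 480/em 530 nm; Controls: DMSO with and without IMP-1; Repeats: singlicate testing.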
VIM-2 inh: inhibitors of Pseudomonas aeruginosa VIM-2 metallo-beta-lactamase; purified VIM-2, nitrocefin hydrolysis, epi-absorbance fluorescence; AID 1527; inhibition, % at 5.6 µM; hit rate 0.89% among 290,000;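 active means inhibition above the mean of all tested compounds plus 3 SD, cutoff set per screening run, cut at about 7.5% in these data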;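 further: red hydrolysis product quenches plate fluorescence so inhibitors raise well fluorescence; 0% = enzyme with DMSO and 100% = DMSO without enzyme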
RAD54 inh: blocks human RAD54 Holliday junction branch migration; Q92698; FAM/BHQ fluorescence; inhibition, % at 10.4 µM; hit rate 0.14% among 360,000;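 active means mean normalized replicate activity at least 40 and at least half of replicates scoring 40 or more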;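 further: 0% = median of neutral control wells and 100% = median of positive control wells; inhibitors cause a drop in the FAM fluorescence signal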
Target sequence (Q92698 whole entry, looked up): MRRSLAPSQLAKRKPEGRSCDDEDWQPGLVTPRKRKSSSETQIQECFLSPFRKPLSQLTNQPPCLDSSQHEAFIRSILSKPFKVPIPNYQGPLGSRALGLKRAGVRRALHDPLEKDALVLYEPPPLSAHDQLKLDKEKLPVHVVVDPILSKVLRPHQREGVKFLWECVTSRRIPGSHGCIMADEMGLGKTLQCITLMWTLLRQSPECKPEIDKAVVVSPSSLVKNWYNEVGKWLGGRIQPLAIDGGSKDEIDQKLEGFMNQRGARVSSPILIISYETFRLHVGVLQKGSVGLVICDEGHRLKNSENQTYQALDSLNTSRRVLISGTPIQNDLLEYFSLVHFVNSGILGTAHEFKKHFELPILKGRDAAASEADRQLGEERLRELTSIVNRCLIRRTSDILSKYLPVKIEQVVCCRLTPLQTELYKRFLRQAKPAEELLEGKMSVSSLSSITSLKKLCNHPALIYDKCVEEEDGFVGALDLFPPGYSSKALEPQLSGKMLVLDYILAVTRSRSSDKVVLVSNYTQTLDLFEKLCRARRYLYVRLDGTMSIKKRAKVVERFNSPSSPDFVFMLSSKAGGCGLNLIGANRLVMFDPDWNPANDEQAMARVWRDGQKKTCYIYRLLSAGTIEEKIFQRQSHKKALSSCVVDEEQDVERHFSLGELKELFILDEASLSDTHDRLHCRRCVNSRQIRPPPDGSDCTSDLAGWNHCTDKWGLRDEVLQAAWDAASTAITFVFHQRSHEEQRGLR
DNA FID counter: fluorescent intercalator displacement, NS3 helicase counter-screen | DNA fluorescent intercalator displacement, fluorescence | inhibition, % at 7.9 µM | hit rate 0.17% among 290,000; in the data active means inhibition above about 37%;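 further: 0% = vehicle and 100% = reference compound; higher means more ethidium bromide displaced from hairpin DNA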
An asterisk follows results filed as active; · = not tested or not shown.

SMILES	PvdQ acylase	IMP-1 inhibitor	VIM-2 inh	RAD54 inh	DNA FID counter
CCOC(=O)c1c(CN(C)C)n(-c2ccc(C)cc2)c2cc(Br)c(O)cc12	1	-3	8.4*	·	24
C[C@H]1CN([C@@H](C)CO)C(=O)c2cc(NC(=O)Cn3cnnn3)ccc2O[C@@H]1CN(C)Cc1ccc(Oc2ccccc2)cc1	·	·	·	-8	·
C[C@H]1CN([C@@H](C)CO)C(=O)Cc2cc(NC(=O)C3CCCCC3)ccc2O[C@H]1CN(C)S(=O)(=O)c1cn(C)cn1	·	·	·	-2	·
Cc1cccc(N(CC(N)=O)C2SC(=O)N(c3ccccc3)C2=O)c1 (stereo not given)	-3	6.6*	-2	-1	4
Cc1cccc2c(=O)cc(C)n(Cc3ccccc3)c12	35*	-2	0	·	1
CCOC(=O)c1c(C)[nH]c(C)c1C(=O)COC(=O)CNC(=O)c1ccc(OCC)cc1	2	4.7*	-2	3	-20
Fc1ccc(-c2cc(C(F)(F)F)nc(-n3cncn3)n2)cc1	-9	-3	9.7*	·	-12
COc1ccc(Nc2nnc(-c3ccncc3)s2)cc1Cl	-11	17*	1	11	0
CN(C)c1ccc2c(c1)[C@H]1C[C@H](CC(=O)NCCN3CCCCC3)O[C@@H](CO)[C@H]1O2	·	·	·	53*	·
CCOC(=O)CC(=O)CSc1ccc2nnc(-c3cccc(F)c3)n2n1	7	-4	1	6	-15
Cc1c(C)c2ccc(OC(C)C(=O)NCCCN3CCOCC3)c(C)c2oc1=O (stereo not given)	3	1	8.6*	-1	12
O=C(O)c1cccc(NC(=O)c2ccc(CN3C(=O)c4ccccc4C3=O)cc2)c1	-19	1	1	5	-36
O=[N+]([O-])c1ccc2[nH]cc(S(=O)(=O)N3CCN(c4cccc(Cl)c4)CC3)c2c1	-1	0	-2	0	39*
Cc1ccc(S(=O)(=O)N2CCN(C(=O)CC3CCCC3)CC2)cc1	-2	4.5*	3	·	-22
COC(=O)c1c(C(=O)OC)c(-c2ccc(C)cc2)n2c1CCC2	-13	-3	-2	-12	-19
Cc1cc(CN(C)C(=O)c2cc(COc3ccc4ncccc4c3)on2)on1	-14	-3	-3	-12	-18
CCN(c1ccc2c(c1)OCO2)S(=O)(=O)c1cc(Br)cc2c1N(C(C)=O)CC2	-9	7.4*	-3	·	-3
CN(C)c1cc(NC(=O)CNC(C)(C)CC(C)(C)C)c2ccccc2n1	-13	-3	-2	·	36
COC(=O)C1CCC(=S)N1C(=O)c1ccccc1 (stereo not given)	-10	20*	1	-3	-1
O=C(C[C@@H]1CC[C@H]2[C@@H](COC[C@@H](O)CN2Cc2ccc(C(F)(F)F)cc2)O1)NCCc1ccccc1	·	·	·	-7	·
COc1ccc(CNC(=O)c2c(O)c3cccc4c3n(c2=O)CCC4)cc1	-5	-1	0	-7	-2
COc1ccccc1-c1ccc2c(c1)[C@@H]1[C@@H](CCN1S(=O)(=O)c1cn(C)cn1)[C@@H](CO)N2	·	·	·	4	·
Fc1ccccc1CSc1nncn1NCc1cccs1	10	4.8*	-3	-3	-12
CN(C)CCn1c2ccccc2c2nc3ccc([N+](=O)[O-])cc3cc21	·	-1	0	29	48*
Cc1noc(C)c1CN1C(=O)c2ccccc2C1=O	-10	4.8*	-3	-11	-13
SMILES	PvdQ acylase	IMP-1 inhibitor	VIM-2 inh	RAD54 inh	DNA FID counter
Cc1ccc(N=Cc2sc(O)c3ccccc23)c(C)c1	-17	28*	4	·	-6
Cc1c(C)c2ccc(OC(C)C(=O)NCCN3CCOCC3)c(C)c2oc1=O (stereo not given)	-6	-3	7	13	2
N=C(N)c1ccc(/C=C/c2ccc(C(=N)N)cc2O)cc1	7	5.7*	4	·	53*
O=C(Nc1nnc(SCC(=O)N2CCCCC2)s1)c1ccccc1F	-12	1	9.2*	14	-23
CCCCCCNC(=O)c1c(O)c2cccc3c2n(c1=O)CCC3	4	-3	-3	-24	0
COc1cccc(-c2cc(C(F)(F)F)nc(-n3cncn3)n2)c1	-5	-4	8.7*	-1	-10
O=C(Nc1ccccc1)N1C[C@@H]2[C@H](c3ccccc31)[C@H](CO)N2CC1CCCC1	·	·	·	5	·
CO[C@H]1CN(C)C(=O)c2ccc(NS(C)(=O)=O)cc2OC[C@@H](C)N(Cc2nccs2)C[C@@H]1C	·	·	·	-4	·
C[C@H]1CN([C@@H](C)CO)C(=O)c2cc(NC(=O)C3CCCCC3)ccc2O[C@H]1CN(C)C(=O)Nc1ccc(F)cc1	·	·	·	2	·
Cc1sc2nc(COC(=O)CNC(=O)c3ccc(C(C)(C)C)cc3)[nH]c(=O)c2c1C	-4	8.6*	-4	·	-8
COC(=O)[C@H]1CN(C(=O)c2ccccc2)C(=O)N1	-17	0	1	-1	-8
CN(/N=C/c1cc(Cl)ccc1O)C1=NS(=O)(=O)c2ccccc21	7	0	10*	1	-10
CC[C@@H](C)[C@H](NC(=O)Cc1c(C)c2cc3c(C)coc3c(C)c2oc1=O)C(=O)O	-3	-4	2	0	-28
CCOC(=O)c1cc(NC(=O)CNCC(c2ccccc2)N(C)C)cc(C(=O)OCC)c1 (stereo not given)	-6	2	3	-12	38*
COC(=O)c1c(C(=O)OC)c(-c2ccc(Cl)c(Cl)c2)n2c1CCC2	-10	0	1	·	-6
O=C(CSc1nnc2ccc3ccccc3n12)N1CCOCC1	-12	-1	2	1	-6
C=CCOc1ccccc1/C=c1\sc2nc(=O)c(C)nn2c1=O	-4	9.2*	-2	3	-27
CCNC(=O)Nc1ccc2c(c1)C(=O)N(C)[C@@H]1CC[C@@H](CC(=O)NCc3cccc(F)c3)O[C@H]1CO2	·	·	·	6	·
CC(=O)c1sc(NCc2ccccc2)nc1C	-6	28*	0	-2	0
CCOc1cc(CNCCO)cc(Br)c1OCc1ccc(Cl)cc1	-3	-4	0	21	38*
CNC(=O)c1c(O)c2cccc3c2n(c1=O)CCC3	-12	-3	9.5*	12	-15
C[C@H](CO)N1C[C@H](C)[C@@H](CN(C)C)Oc2ccc(NC(=O)NC3CCCCC3)cc2CC1=O	·	·	·	4	·
Nc1nc(Nc2cccc(F)c2)nc(N2CCOCC2)c1[N+](=O)[O-]	7	-3	1	0	-7
Cc1ccc(Nc2ncnc3ccccc23)cc1	8	-3	-4	-5	3
CN1C[C@H]2[C@@H](c3ccccc31)[C@@H](CO)N2C(=O)CN1CCOCC1	·	·	·	6	·
CC1(C)Cc2c(sc(NC(=O)c3ccc(C(=O)c4ccccc4)cc3)c2C#N)C(C)(C)N1	7	-1	-2	10	38*
CSc1nc(N(CCO)CCO)c2sc3nc(-c4ccco4)c4c(c3c2n1)CCC4	-14	12*	1	8	-22

Compound activity: PubChem, several laboratories
